Assay results taken from ChEMBL document CHEMBL3227981, “Studies on biologically active nucleosides and nucleotides. 5. Synthesis and antitumor activity of some 2,2'-anhydro-1-(3',5'-di-O-acyl-beta-D-arabinofuranosyl)cytosine salts and 2,2'-anhydro-1-(3'-O-acyl-beta-D-arabinofuranoxyl)cytosine 5'-phosphates” (J Med Chem, 1979).

Columns and labels:
[1] = test system: L1210; assay: Antitumor activity against mouse L1210 cells allografted in BDF1 mouse assessed as increase of host life span at 25 mg/kg, ip qd for 5 days; assay type: functional; conditions: route intraperitoneal
Procedure, shortened: (§1)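 BDF1 mice were given 1×10^5 L1210 cells ip. Compound was dissolved or suspended in 0.9% NaCl with 0.1% HCO-60 and given ip daily for 5 days, starting 24 h after inoculation. Groups had 6–10 mice. ILS = (T/C − 1) × 100, from mean survival time of treated versus control mice, observed over 60 days.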

[2] = test system: L1210; assay: Antitumor activity against mouse L1210 cells allografted in BDF1 mouse assessed as increase of host life span at 100 mg/kg, ip qd for 5 days; assay type: functional; conditions: route intraperitoneal; procedure, shortened: as §1
[3] = Toxicity in ip dosed ICR mouse up to 3 weeks; assay type: organism-based; conditions: in vivo
Procedure, shortened: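 Maximum tolerated dose was set from a single ip injection into three female ICR mice weighing 20–21 g, followed by 3 weeks of observation.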

[4] = test system: L1210; assay: Antitumor activity against mouse L1210 cells allografted in BDF1 mouse assessed as increase of host life span at 6.25 mg/kg, ip qd for 5 days; assay type: functional; conditions: route intraperitoneal; procedure, shortened: as §1
[5] = test system: L1210; assay: Antitumor activity against mouse L1210 cells allografted in BDF1 mouse assessed as increase of host life span at 100 mg/kg, po qd for 5 days; assay type: functional
Procedure, shortened: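 L1210 cells (1×10^5) were implanted ip in BDF1 mice. Oral dosing began 24 h later and ran once daily for 5 days, with compound in 0.9% saline containing 0.1% HCO-60 as solution or suspension. Six to ten mice per group. Percent ILS was (T/C − 1) × 100 on mean survival time, with a 30-day observation period.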

| Structure (SMILES) | Activity [1] [%] | Activity [2] [%] | MTD at 504 h [3] [mg/kg] | Activity [4] [%] | Activity [5] [%] |
| --- | --- | --- | --- | --- | --- |
| CCOCCC(=O)OC[C@H]1O[C@@H]2[C@H](Oc3nc(=N)ccn32)[C@@H]1OC(=O)CCOCC.Cl | 15.4 | 57.5 |  |  |  |
| CCCCCCCOCCC(=O)OC[C@H]1O[C@@H]2[C@H](Oc3nc(=N)ccn32)[C@@H]1OC(=O)CCOCCCCCCC.Cl | 28.2 |  | 100 |  |  |
| CCCCCCCCCCCCOCCC(=O)OC[C@H]1O[C@@H]2[C@H](Oc3nc(=N)ccn32)[C@@H]1OC(=O)CCOCCCCCCCCCCCC.Cl | 118 | >595 | 500 | 30.8 |  |
| Cl.N=c1ccn2c(n1)O[C@@H]1[C@H](OC(=O)CCNC(=O)c3ccccc3)[C@@H](COC(=O)CCNC(=O)c3ccccc3)O[C@H]12 | 2.6 | 32.1 |  |  |  |
| CCCC(=O)NCCCCCCCCCCC(=O)OC[C@H]1O[C@@H]2[C@H](Oc3nc(=N)ccn32)[C@@H]1OC(=O)CCCCCCCCCCNC(=O)CCC.Cl | 51.3 | 92.3 | 500 | 20.5 |  |
| F[B-](F)(F)F.[NH2+]=c1ccn2c(n1)O[C@@H]1[C@H](OC(=O)CCCCCCCCCCNC(=O)c3ccccc3)[C@@H](COC(=O)CCCCCCCCCCNC(=O)c3ccccc3)O[C@H]12 | 100 | >292.3 | 500 | 38.5 |  |
| Cc1ccc(S(=O)(=O)NCCC(=O)OC[C@H]2O[C@@H]3[C@H](Oc4nc(=[NH2+])ccn43)[C@@H]2OC(=O)CCNS(=O)(=O)c2ccc(C)cc2)cc1.F[B-](F)(F)F | 15 | 47.5 |  |  |  |
| Cc1ccc(S(=O)(=O)NCCCCCCCCCCC(=O)OC[C@H]2O[C@@H]3[C@H](Oc4nc(=[NH2+])ccn43)[C@@H]2OC(=O)CCCCCCCCCCNS(=O)(=O)c2ccc(C)cc2)cc1.F[B-](F)(F)F | 90 | 140 | 500 | 12.5 |  |
| F[B-](F)(F)F.[NH2+]=c1ccn2c(n1)O[C@@H]1[C@H](OC(=O)CCN3C(=O)c4ccccc4C3=O)[C@@H](COC(=O)CCN3C(=O)c4ccccc4C3=O)O[C@H]12 | 2.6 | 39.7 |  |  |  |
| F[B-](F)(F)F.[NH2+]=c1ccn2c(n1)O[C@@H]1[C@H](OC(=O)CCCCCN3C(=O)c4ccccc4C3=O)[C@@H](COC(=O)CCCCCN3C(=O)c4ccccc4C3=O)O[C@H]12 | 23.1 | 60.3 | 300 |  |  |
| F[B-](F)(F)F.[NH2+]=c1ccn2c(n1)O[C@@H]1[C@H](OC(=O)CCCCCCCCCCN3C(=O)c4ccccc4C3=O)[C@@H](COC(=O)CCCCCCCCCCN3C(=O)c4ccccc4C3=O)O[C@H]12 | 76.9 | >510.3 | 500 | 23.1 |  |
| CCOC(=O)CCC(=O)OC[C@H]1O[C@@H]2[C@H](Oc3nc(=N)ccn32)[C@@H]1OC(=O)CCC(=O)OCC.Cl | 12.4 | 35.4 | > 1000 |  | 21.6 |
| CCOC(=O)CCCCCCCCCCCCCCC(=O)OC[C@H]1O[C@@H]2[C@H](Oc3nc(=N)ccn32)[C@@H]1OC(=O)CCCCCCCCCCCCCCC(=O)OCC.Cl | 10.7 | 37.3 |  |  | 6.7 |
| C=CCCCCCCCCC(=O)OC[C@H]1O[C@@H]2[C@H](Oc3nc(=N)ccn32)[C@@H]1OC(=O)CCCCCCCCC=C.Cl | 51.3 | 97.5 | 300 | 17.9 |  |
